Hits are enriched below; roughly 1.9% of the tested compounds scored in any of these assays.
Glyco luc inh: increase of ERlucT glycosylation luciferase signal, primary screen, N-linked glycosylation inhibitor project, D54 ERlucT cells, luminescence, set 2; D54 ERlucT glycosylation luciferase reporter, 24 h; percent of 100 nM tunicamycin response; reporter increase, % at 12.5 µM; 360,000 compounds, 0.23% hits;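 active means mean luciferase reporter signal, scaled so untreated is 0 and the glycosylation-blocking control 100, at or above a set limit in every replicate; inconclusive means mean reaches the limit but not every replicate does; inactive means mean below the limit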;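 further: luciferase carries N-glycosylation sites so blocking glycosylation raises the light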
SR-BI DiI-HDL act: activators of SR-BI mediated DiI-HDL uptake, primary screen, ldlA[mSR-BI] CHO cells, DiI fluorescence | 3 h; 100 = double the neutral-control signal | activation, % at 12.5 µM | 320,000 compounds, 0.096% hits | AID 504775, 2011;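 active means mean replicate activation of at least 60% and every replicate at or above 60%; inconclusive means mean or all-replicate condition met, but not both; inactive means mean below 60% and not all replicates reaching 60%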
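Material – SR-BI-overexpressing, LDLR-lacking CHO cells · Medium – BSA-supplemented, HEPES-buffered Ham's F12, pH 7.4 · Doses – single concentration · Times – compound with DiI-HDL co-incubation, 3 h at 37 °C · Measured by – bottom-read fluorescence, 550/595 nm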
HIV Env fusion: inhibitors of HIV-1 Env-driven cell-cell fusion, primary screen, HeLa-JRFL effector, CEM21 target cells, luciferase | inhibition, % at 12.3 µM | 360,000 compounds, 1.1% hits;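 active means mean replicate inhibition score of at least 50 and every replicate individually at or above 50; inconclusive means only one of the two criteria met; inactive means mean below 50 and not all replicates reaching 50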
SR-BI HDL uptake: inhibitors of SR-BI mediated HDL lipid uptake, primary screen, ldlA[mSR-BI] cells, fluorescence, single point; ldlA[mSR-BI] CHO cells, DiI-HDL uptake fluorescence, 3 h; inhibition, % at 12.5 µM; 320,000 compounds, 0.96% hits;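 active means mean replicate inhibition of at least 70% and a set share of replicates each scoring 70 or more; inconclusive means meets just one of the two criteria; inactive means fails both criteria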
Rtt109 HAT inh: inhibitors of C. albicans Rtt109/Vps75 HAT, primary screen, biochemical, ThioGlo CoA-SH fluorescence, plate reader; 330,000 compounds, 0.16% hits; purified Rtt109/Vps75, 4 h; inhibition, % at 34.9 µM;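 active means inhibition of at least 50% in every replicate; inconclusive means best replicate reaches 50% inhibition but some replicates fall short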
Target sequence (Q5AAJ8 whole entry, looked up): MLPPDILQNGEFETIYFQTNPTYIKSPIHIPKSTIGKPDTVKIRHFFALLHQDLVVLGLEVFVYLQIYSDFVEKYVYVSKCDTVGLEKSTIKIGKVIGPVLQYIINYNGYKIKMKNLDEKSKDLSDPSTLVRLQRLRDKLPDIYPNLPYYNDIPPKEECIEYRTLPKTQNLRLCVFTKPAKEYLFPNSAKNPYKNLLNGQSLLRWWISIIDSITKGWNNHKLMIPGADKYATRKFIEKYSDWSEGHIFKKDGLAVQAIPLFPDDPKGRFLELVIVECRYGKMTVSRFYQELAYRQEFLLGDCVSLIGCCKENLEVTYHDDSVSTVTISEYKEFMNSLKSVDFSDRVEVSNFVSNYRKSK
PglD DTNB: C. jejuni PglD acetyltransferase inhibitors, primary screen, biochemical, DTNB colorimetric, single point; 360,000 compounds, 0.098% hits; UDP-N-acetylbacillosamine N-acetyltransferase PglD (Campylobacter jejuni); AID 602405, 2012; purified PglD enzyme, DTNB colorimetric CoA detection; inhibition, % at 12.5 µM; in the data active means inhibition above about 16%, passing the limit was not always enough; inconclusive means no clear call, values can overlap the other calls
A number is an active result; i = inactive; ? = inconclusive; nt = not tested or not shown; ! = not active in a repeat; [ ] = dose if it differs, or a comment.

SMILES | Glyco luc inh | SR-BI DiI-HDL act | HIV Env fusion | SR-BI HDL uptake | Rtt109 HAT inh | PglD DTNB
O=C(NN=Cc1cc([N+](=O)[O-])ccc1O)c1cccc2ccccc12 | i | i | i | 134.0 | i | nt
CCN1C(=O)[C@H]2[C@@H](c3ccc(C)cc3)N3C(=O)N(c4cccc(Cl)c4)C(=O)[C@@]3(CC)[C@H]2C1=O | i | i | 96 | i | i | i
Cc1ccc(S(=O)(=O)Nc2ccc3c(c2)CC(=O)N([C@@H](C)CO)C[C@H](C)[C@@H](CN(C)C(=O)NC2CCCCC2)O3)cc1 | nt | nt | nt | nt | nt | i
COCCOC(=O)c1c(C)n(C)c2ccc(OC(=O)c3c(OC)cccc3OC)cc12 | i | 397 | i | i | i | i
O=C(NCC[C@@H]1CC[C@@H](NS(=O)(=O)c2ccccc2F)[C@@H](CO)O1)c1ccc(F)cc1 | nt | nt | 61[16.7 µM] | nt | nt | i
COc1cccc(NC(=O)c2cc(-c3ccc(C)o3)nc3ccccc23)c1 | i | i | i | 77 | i | i
Cc1ccc(S(=O)(=O)N[C@H]2CC[C@H](CC(=O)NCCCN(C)C)O[C@@H]2CO)cc1 | nt | nt | nt | nt | nt | i
CCOc1cc(C(=O)N/N=C\c2cn(CC)nc2C)cc(OCC)c1OCC | i | i | i | 81.2 | i | i
O=C(C[C@H]1CC[C@@H]2[C@H](COC[C@H](O)CN2C(=O)Nc2ccc3c(c2)OCO3)O1)N1CCN(c2ccccc2)CC1 | nt | nt | nt | nt | nt | i
COc1cccc(/C=N/Nc2cc(-n3nc(C)cc3-c3ccccc3)ncn2)c1O | i | i | i | i | i | i
CC(C)C#Cc1ccc2c(c1)O[C@@H](CN(C)C)[C@@H](C)CN([C@H](C)CO)S2(=O)=O | nt | nt | i | nt | nt | nt
N#Cc1c(Nc2ccccc2C(F)(F)F)s[nH]c1=O | i | nt | i | nt | nt | i
C[C@@H]1CN([C@@H](C)CO)C(=O)Cc2cc(NS(=O)(=O)c3cccs3)ccc2O[C@H]1CN(C)Cc1ccc(C(F)(F)F)cc1 | nt | nt | 77.5[16.7 µM] | nt | nt | i
CCN(CC)c1ccc(C=Nc2cccc(S(=O)(=O)N3CCOCC3)c2)c(O)c1 | i | i | i | i | i | i
Cc1ccc(OCC(=O)N2CCc3ccccc3C2)cc1 | i | i | i | i | i | i
O=C(Nc1cccc(F)c1)N[C@@H]1CC[C@H](CCNS(=O)(=O)c2cccc(Cl)c2)O[C@@H]1CO | nt | nt | 80[16.7 µM] | nt | nt | i
COc1cc(C(=O)Nc2cccc(-n3cnnn3)c2)cc(Cl)c1OC | i | i | i | i | i | i
CCCCNc1cc(=O)oc2ccccc12 | i | i | i | i | i | nt
Cc1sc2ccccc2[n+]1CC(=O)O | i | nt | i | nt | i | i
O=[N+]([O-])c1ccc(Cl)c(/C=N/n2c(COc3ccccc3)n[nH]c2=S)c1 | i | i | nt | i | i | i
CCCCC[C@@H](C)N1C[C@H](COCc2ccccc2)Oc2cc(N3CCC[C@H]3C(N)=O)ccc2S1(=O)=O | nt | nt | 75.8 | nt | nt | nt
Cc1ccc(-c2nnc(-n3ncc(C#N)c3N)c3ccccc23)cc1C | i | i | i | 78 | i | nt
O=C(C[C@@H]1C[C@@H]2c3cc(NC(=O)c4cccnc4)ccc3O[C@@H]2[C@@H](CO)O1)NCc1ccncc1 | nt | nt | nt | nt | nt | i
O=C(COc1ccc(-c2nnco2)cc1)NCc1ccccc1Cl | i | i | nt | i | i | nt
CC[n+]1c(C)sc2cc(C)ccc21 | i | i | i | i | 85 | i
SMILES | Glyco luc inh | SR-BI DiI-HDL act | HIV Env fusion | SR-BI HDL uptake | Rtt109 HAT inh | PglD DTNB
Cc1nn(C)c(C)c1/C=C/C(=O)O | i | i | i | i | i | i
CC(C)[C@H]1COCc2cn(nn2)CC[C@H](Cc2ccccc2)C(=O)N1 | nt | nt | i | nt | nt | nt
CC(=O)Nc1nc(-c2ccc3c(c2)CCN3C(=O)C2CC2)c(C)s1 | i | i | i | 95 | i | i
O=[N+]([O-])c1ccc(NN=Cc2ccccc2O)nc1 | i | i | i | 88 | i | i
CCOC(=O)c1c(C)[nH]c(C(=O)N/N=C/c2cc([N+](=O)[O-])ccc2O)c1C | i | i | i | 86 | i | i
C[C@H]1CN([C@@H](C)CO)C(=O)c2c(c3ccccc3n2C)-c2ccccc2CO[C@H]1CN(C)Cc1cccc(F)c1 | i | nt | 67 | nt | nt | i
O=C(NC(=S)NNC(=O)c1ccc(Cl)cc1Cl)c1cccnc1 | i | i | i | i | i | i
CC(C)CNC(=O)[C@@H]1c2ccccc2C(=O)N(CC23CC4CC(CC(C4)C2)C3)[C@H]1c1ccc(CO)cc1 | nt | nt | 61[16.7 µM] | nt | nt | i
CCN(CC)C(=O)Cn1cc(C(=O)C(=O)Nc2ccc3c(c2)OCCO3)c2ccccc21 | i | i | i | 77.0 | i | i
O=C(/C=C/c1ccc(OC(F)F)cc1)Nc1cccc(S(=O)(=O)N2CCOCC2)c1 | i | i | i | 80 | i | i
C[C@@H]1CCCCO[C@H](CN(C)S(=O)(=O)c2ccccc2)[C@H](C)CN([C@@H](C)CO)C(=O)c2cc(NS(=O)(=O)c3ccccc3)ccc2O1 | nt | nt | i | nt | nt | i
COc1ccc(COC(=O)NC2CCN(S(=O)(=O)c3ccc(OC)cc3)CC2)cc1 | i | i | 56 | i | i | i
Cc1ccc(S(=O)(=O)N2CCCCC2)cc1NC(=O)c1nn(C)c(=O)c2ccccc12 | i | i | 66 | i | i | nt
C[C@@H]1CCCCO[C@@H](CN(C)Cc2ccc(C(=O)O)cc2)[C@H](C)CN([C@H](C)CO)C(=O)c2cc(N(C)C)ccc2O1 | nt | nt | i | nt | nt | nt
CC(=O)Nc1ccc2[nH]c3ccccc3c2c1 | i | i | nt | i | nt | nt
CN(C)c1ccc(/C=C/c2ccc3c4ccccc4ccc3[n+]2-c2ccccc2)cc1 | ? | ? | i | i | 64 | i
CCOc1ccc(CCN2C(=S)N([C@@H](Cc3ccc(O)cc3)CN3CCCC3CN3C(=S)NC[C@@H]3Cc3ccc(O)cc3)C[C@@H]2CC(C)C)cc1 (some centres undefined) | i | i | i | i | i | i
Fc1ccc(NC(=S)N2CCCN(c3ccc(C(F)(F)F)cn3)CC2)c(F)c1 | i | i | 61.1 | i | i | i
CCOc1cc(C(=O)Nc2cccc(C(C)=O)c2)ccc1OCC(=O)N1CCCCC1 | i | i | i | 74 | i | nt
Brc1ccc2c(c1)C(C1=NCCN1)c1ccccc1CS2 (centres undefined) | i | i | 61.9 | i | i | i
COC(=O)[C@H]1[C@H](CO)[C@H]2Cn3c(ccc(C4=CCCC4)c3=O)[C@H]2N1C(=O)C1CC1 | nt | nt | nt | nt | nt | i
CO[C@@H]1CN(C)C(=O)c2ccc(NC(=O)C3CCOCC3)cc2OC[C@@H](C)N(C(C)=O)C[C@H]1C | nt | nt | nt | nt | nt | i
CCS(=O)(=O)Nc1ccc2c(c1)C(=O)N(C)C[C@@H](OC)[C@H](C)CN(C(=O)COC)[C@H](C)CO2 | nt | nt | ? | nt | nt | i
COc1ccc(S(=O)(=O)Nc2ccc3c(c2)C(=O)N([C@H](C)CO)C[C@@H](C)[C@@H](CN(C)Cc2ccc(C(F)(F)F)cc2)OCCCC[C@H](C)O3)cc1 | nt | nt | 74[16.7 µM] | nt | nt | i
CN(C(=O)C(C)(C)C)c1ccc(OCC(=O)N2CCc3ccccc3C2)cc1 | i | i | i | 95 | i | i
COc1ccccc1CC(NC(C)=O)C(=O)N1CCN(C(=O)c2cccs2)CC1 (centres undefined) | i | i | nt | i | i | i

Screens as filed in PubChem.
